APP 5'UTR act: activates APP 5'UTR luciferase reporter; activation, % at 2 µM; AID 1276; 190,000 compounds, 1% hits; SH-SY5Y APP 5'UTR luciferase reporter, luminescence; zero percent = DMSO vehicle wells;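 active = activation above a set limit, based on mean plus 3 SD of controls, cut at about 140% in these data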
FLuc inh counter: counter-screen for luciferase assay inhibitors: firefly luciferase inhibition; P08659; ATPLite firefly luciferase biochemical luminescence, 10 min; inhibition, % at 10 µM; 200,000 compounds, 1.5% hits;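 active = inhibition above about 50% when tested at 10 µM, limit read from the data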
Target sequence (P08659 whole entry, looked up): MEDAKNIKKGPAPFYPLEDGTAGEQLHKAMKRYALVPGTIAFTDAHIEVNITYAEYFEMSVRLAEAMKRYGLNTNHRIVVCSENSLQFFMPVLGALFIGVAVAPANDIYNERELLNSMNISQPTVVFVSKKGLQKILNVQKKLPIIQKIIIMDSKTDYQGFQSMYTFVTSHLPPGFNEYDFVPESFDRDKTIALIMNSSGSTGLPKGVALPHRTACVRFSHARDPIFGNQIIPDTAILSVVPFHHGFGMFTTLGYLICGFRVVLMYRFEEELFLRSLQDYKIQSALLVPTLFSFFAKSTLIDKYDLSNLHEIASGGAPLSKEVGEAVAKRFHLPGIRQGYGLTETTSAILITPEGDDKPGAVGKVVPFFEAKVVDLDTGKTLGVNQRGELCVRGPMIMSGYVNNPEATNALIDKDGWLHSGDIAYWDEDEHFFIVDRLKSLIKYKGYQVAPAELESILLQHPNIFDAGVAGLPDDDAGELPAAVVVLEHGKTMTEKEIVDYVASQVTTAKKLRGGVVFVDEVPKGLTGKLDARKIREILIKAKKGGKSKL
STAT1 act: increases IFN-gamma driven STAT1 reporter signal | 200,000 compounds, 2.6% hits | activation (% of control), % at 5.5 µM | NIH 3T3 STAT1-luciferase reporter, luminescence; 100% = IFN-gamma alone, no compound;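 active = activation above the screen-wide mean activation plus 3 SD, cut at about 130% in these data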
NF-kB neuron act: NF-kB expression increase, human neuronal cells | NF-kB reporter expression; active compounds read high | 190,000 compounds, 1.6% hits | fold change at 12.5 µM | AID 1239; in the data active = fold change above about 3.3
FLuc act counter: firefly luciferase counter-screen for stimulation assays; ATPlite luciferase biochemical, luminescence, 10 min; 0 = ATP-free wells, 1 = DMSO control; activation factor at 10 µM; 200,000 tested, under 10 active; P08659;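 active = luciferase activation factor, scaled between plate controls, of at least 2 with compound at 10 µM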
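Assay system: Luciferase/luciferin detection reagent, cell-free biochemical luciferase assay / Also added: ATP substrate / Schedule: 10 min at ambient temperature / Measured by: luminescence measurement of luciferase light output / Benchmarks: low control with PBS replacing ATP, high control enzyme plus ATP without compound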
Hits are given with their value; 0 = inactive; - = no result given. Most compounds without a hit are left out; they make up all but 4.1% or so of the library.

SMILES	APP 5'UTR act	FLuc inh counter	STAT1 act	NF-kB neuron act	FLuc act counter
Nc1nc(N)nc(-c2ccc(Cl)cc2)n1	0	0	0	0	0
Cc1ccc2nc(-c3ccc(NC(=O)CNC4CC4)cc3)sc2c1	199.0	0	0	5.33	0
CCn1cc(/C=C/C(=O)c2ccc(O)cc2)c(C)n1	0	89.7	0	3.6	0
CCc1nnc(NS(=O)(=O)c2ccc(N=Cc3c(C)[nH]n(-c4ccc(C)c(C)c4)c3=O)cc2)s1	0	66	0	0	0
CCOCCCNC(C(=O)Nc1ccc(OC)c(Cl)c1)c1ccccc1 (stereo not drawn)	169	0	0	0	0
CCOC(=O)c1ccc[n+](CC(=O)c2ccccc2)c1	-	0	0	0	0
c1ccc(NCC2OCc3ccccc3CO2)cc1	0	0	136.0	0	0
Nc1ccc2nc(-c3ccc(N)c(Cl)c3)[nH]c2c1	0	52.3	132.0	0	0
Cc1ccc(-n2nnc3c(SCC(=O)NCC4CCCO4)ncnc32)cc1 (stereo not drawn)	0	55	0	0	0
COc1ccc(/C=C/C(=O)c2ccc(O)cc2)cc1	0	75	0	0	0
Cc1ccc(NCCC(=O)c2cccs2)cc1	0	0	150.1	0	0
C/C(=C\C(=O)Nc1nccs1)c1ccccc1	0	0	144.2	0	0
CCOC(=O)C(NC(C)=O)C(=O)Nc1ccc(C)cc1C (stereo not drawn)	0	0	0	0	0
Cc1ccc(NC(=O)c2cnccn2)cc1	0	0	134	0	0
CC(C)Nc1nc(NC(C)(C)C)nc(Oc2ccc(=O)n(-c3ccccc3)n2)n1	0	0	0	0	0
COc1cccc(/C=N/Nc2cc(Cl)nc(C)n2)c1O	0	54	0	0	0
CNc1nc(-c2ccc3c(c2)CCN3C(=O)c2ccc(F)cc2)cs1	0	0	0	0	0
COc1ccc(CCN2C(=O)CC(Cc3ccc(C)cc3)C2=O)cc1OC (stereo not drawn)	0	0	0	0	0
CCC(=O)NC(=S)NNC(=O)COc1ccc(Br)cc1	0	0	0	0	0
CN(C)C(=O)c1c(NC(=O)c2ccco2)sc2c1CCCCC2	0	0	0	0	0
CCN(CC)c1ccc(-c2nn3c(-c4cccnc4)nnc3s2)cc1	0	0	0	0	0
CC(C)c1ccc2nc(N)sc2c1	0	66.7	0	0	0
CCOc1ccc2ccccc2c1C(=O)Nc1cc(=O)n(C)c(=O)n1C	0	0	0	0	0
N#CC(c1ccccn1)(c1ncc(C(F)(F)F)cc1Cl)N1CCOCC1 (stereo not drawn)	0	0	0	0	0
NC(=O)c1ccsc1NC(=O)CSc1nnc(Nc2ccccc2)s1	0	0	0	0	0
SMILES	APP 5'UTR act	FLuc inh counter	STAT1 act	NF-kB neuron act	FLuc act counter
Cc1ccc(C)c(NC(=O)c2cc3ccccn3n2)c1	0	0	134	0	0
O=C(CSc1cccc[n+]1[O-])c1cc(Cl)ccc1Cl	0	0	0	7	0
O=C(Nc1ccc(NC(=O)c2ccco2)cc1)c1ccc2c(c1)OCCO2	0	0	0	0	0
O=C(NCCc1ccc(Cl)cc1)c1cnc2n(c1=O)CCS2	-	0	-	-	0
Cc1ccc(C(=O)OCC(=O)N2CCc3ccccc32)cc1	0	0	129	0	0
O=c1c(-c2cnn(-c3ccccc3)c2)coc2cc(O)ccc12	140	0	132	3.7	0
O=C(CSc1ccccc1)N1CCc2ccccc21	0	0	132	0	0
CCC(=O)Nc1ccc(NC(=O)c2cc3ccccc3o2)cc1	0	0	0	0	0
CCOC(=O)c1cc2c(s1)-c1ccccc1CC2	0	0	131	0	0
CCOC(=O)C(C(=O)Nc1nccs1)C1CCCCC1 (stereo not drawn)	0	0	0	0	0
COc1ccc(C(=O)/C=C/c2ccc(F)cc2)c(OC(=O)c2ccc([N+](=O)[O-])cc2)c1	0	0	0	0	0
CN(C)S(=O)(=O)c1ccc(NC(=O)c2cc3ccccc3o2)cc1	0	0	0	0	0
COC(=O)C(=C/C(C)=C/c1cccnc1)C(=O)OC	0	0	0	0	0
Cn1c(SCc2nnc(-c3ccccc3Br)o2)nc2sc3c(c2c1=O)CCC3	0	0	0	4.5	0
Cc1c(C(=O)N2CCCC2)oc2c1-c1[nH]ncc1CC2	0	0	0	0	0
Cc1cc(C)n(/N=C/c2ccccc2O)c(=O)c1	0	0	0	0	0
COc1ccc2nc(NC(=O)c3ccc4ncsc4c3)sc2c1	0	0	142	0	0
CCCCc1ccc(Nc2ncccc2C#N)cc1	0	0	138	0	0
